# High-throughput results: PubChem BioAssay, several laboratories
# An excerpt weighted towards active compounds, which were near 1.6% of everything screened.
# proCasp3 act – activators of human procaspase-3. P42574. recombinant procaspase-3 D3A, Ac-DEVD-pNA absorbance 405 nm. activation, % at 8.5 µM. 330,000 compounds, 0.11% hits;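 active = activation above the mean of all tested compounds plus 3 SD, cut at about 21% in these data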;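 note: 0% = DMSO alone and 100% = DMSO wells spiked with extra 5 µM PC-3 D3A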
#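 material = Procaspase-3 D3A mutant | probe or stimulus = Ac-DEVD-pNA | compound = single dose, 8.5 µM nominal compound, 0.8% DMSO | timing = 1 h preincubation, 2 h reaction | measured by = 405 nm absorbance of p-nitroaniline, reads at 0 and 120 min | benchmarks = DMSO-only low control, 5 µM PC-3 D3A high control | repeats = singlicate, each compound tested once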
# KLK7 zymogen act – activates the human kallikrein-7 zymogen; activation, % at 7 µM; 370,000 compounds, 0.9% hits; AID 652039; purified proKLK7, EDANS-DABCYL substrate fluorescence; 100% is mature enzyme control, 0% vehicle; P49862;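 active = activation above the mean of all tested compounds plus 3 SD, computed per campaign excluding outliers beyond control limits, cut at about 13% in these data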
# proCasp7 act – counter-screen: procaspase-7 (human) activation; recombinant procaspase-7, Ac-DEVD-pNA absorbance 405 nm; D23A/D198A/D206A triple mutant, cannot self-cleave; scale: DMSO 0, 5 µM enzyme 100; 330,000 compounds, 0.093% hits; P55210; AID 463210; activation, % at 8.5 µM;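 active = percent activation above the screen-wide mean plus 3 SD, cut at about 25% in these data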
#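 Assay system: Uncleavable procaspase-7 mutant enzyme / Input: 2 µM procaspase-7 mutant as dispensed / Dosing: single nominal 8.5 µM compound dose, 0.8% DMSO final / Timing: 1 h enzyme–compound preincubation and 2 h substrate reaction, both 25 °C / Detection: p-Nitroaniline absorbance at 405 nm, read at 0 and 120 min / Replication: singlicate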
# Neddyl block – cullin neddylation inhibition; P61081+Q13564; TR-FRET cullin neddylation, biochemical; calls only at 25 µM; 360,000 compounds, 0.58% hits; AID 651699; in the data active = inhibition above about 36%
# Target sequence (P61081 whole entry, looked up): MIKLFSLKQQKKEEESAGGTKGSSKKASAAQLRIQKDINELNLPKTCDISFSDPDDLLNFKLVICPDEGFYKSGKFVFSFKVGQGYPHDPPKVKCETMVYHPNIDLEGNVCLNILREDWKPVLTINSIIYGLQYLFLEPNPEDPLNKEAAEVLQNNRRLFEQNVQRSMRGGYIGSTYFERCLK
# Target sequence (Q13564 whole entry, looked up): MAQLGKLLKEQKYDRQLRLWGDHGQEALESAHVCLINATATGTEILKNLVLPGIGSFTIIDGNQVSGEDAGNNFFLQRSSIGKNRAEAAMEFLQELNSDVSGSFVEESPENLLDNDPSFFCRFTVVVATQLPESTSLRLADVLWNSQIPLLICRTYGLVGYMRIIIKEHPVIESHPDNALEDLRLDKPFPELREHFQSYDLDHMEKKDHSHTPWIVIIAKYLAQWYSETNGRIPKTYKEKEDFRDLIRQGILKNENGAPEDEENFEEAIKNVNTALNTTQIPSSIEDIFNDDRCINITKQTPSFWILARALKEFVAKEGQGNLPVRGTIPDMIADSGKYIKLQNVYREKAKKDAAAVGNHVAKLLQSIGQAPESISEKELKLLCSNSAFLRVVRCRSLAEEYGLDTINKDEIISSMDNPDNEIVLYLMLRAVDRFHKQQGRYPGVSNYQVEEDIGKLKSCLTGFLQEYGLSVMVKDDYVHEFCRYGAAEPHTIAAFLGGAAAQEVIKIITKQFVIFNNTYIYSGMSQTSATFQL
# KLK7 act conf – proKLK7 activation, confirmation; shares compounds with KLK7 zymogen act; purified proKLK7, EDANS-DABCYL substrate fluorescence; scaled: vehicle 0, mature enzyme 100; activation, % at 7 µM; 3,200 compounds, 68% hits; AID 686949;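 active = activation, as change over the incubation, above the mean of all tested compounds plus 3 SD, cut at about 13% in these data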
# EDANS interfere – counter-screen for kallikrein-7 activators: EDANS-DABCYL optical interference; EDANS-DABCYL substrate fluorescence interference, no enzyme, 4 h; solvent 0%, active enzyme control 100%; activation, % at 7 µM; 3,200 compounds, 80% hits; shares compounds with KLK7 zymogen act;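 active = activation above the all-compound mean plus 3 SD, ignoring values outside control-based bounds, cut at about 4.8% in these data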;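 note: value is the 4 h activation minus the activation read at time zero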
# EDANS interf – EDANS fluorescence interference in dose response, no enzyme; EDANS-DABCYL peptide fluorescence interference; shares compounds with KLK7 zymogen act; 250 compounds, 20% hits; EC50, µM; AID 720493;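 active = compounds that raise the fluorescence signal in this interference counterscreen, with EC50 at or below 10 µM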;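 note: intact quenched peptide substrate alone read at 355 nm excitation and 520 nm emission; signal is fluorescence gain from T0 to T4 after four hours at room temperature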
# * = called active by the depositor; i = inactive; x = no result given.
SMILES,proCasp3 act,KLK7 zymogen act,proCasp7 act,Neddyl block,KLK7 act conf,EDANS interfere,others
Cn1c(=O)c2cc(NC(=S)NC3CC3)ccc2n1Cc1ccc(F)cc1,x,14*,x,x,9,14*,
Cc1cc(/C=C2/C(=N)N3C(=NC2=O)SN=C3S(C)(=O)=O)c(C)n1-c1ccc(F)cc1,-16,1,-8,i,x,x,
CN(C)CCNC(=O)c1ccc2c(c1)N(Cc1ccc(F)cc1)CCS2,8,62*,8,x,-25,-22,
COc1cccc(CNC(=O)C2CCC(CNS(=O)(=O)c3cccc4cccnc34)CC2)c1OC (stereo not given),x,0,x,x,x,x,
CCOc1ccc(C2C(C(=O)OC)=CN(CCOC)C=C2C(=O)OC)cc1,-2,26*,4,x,-4,-2,
Cc1cc(C)c2nc3nc(C)c(C)cc3c(N)c2c1,x,50*,x,x,34*,41*,
O=C1c2ccccc2NC(c2ccccn2)N1c1ccccc1F (stereo not given),5,18*,6,x,22*,22*,
Cc1ccc2nc(NCC(N)=O)nc(-c3ccccc3)c2c1,-4,30*,3,x,22*,34*,
CC1=C(C(=O)OCC2CCCO2)C(c2ccncc2)C2=C(CC(C)(C)CC2=O)N1 (stereo not given),-9,13*,-9,x,21*,29*,
CCC(C(=O)NCCCN(CC)Cc1ccccc1)n1nc(C)c2sc3ccccc3c2c1=O (stereo not given),-9,0,6,i,x,x,
CC(=O)c1cccc(NC(=O)CC2S/C(=N/N=C/c3ccccc3)NC2=O)c1 (stereo not given),7,0,14,i,x,x,
COC(=O)C1CN(CCc2ccccc2)CCS(=O)(=O)N1Cc1ccc(C(F)(F)F)cc1 (stereo not given),x,0,x,x,x,x,
COc1cc(Cn2c3ccc(NC(=O)CCc4ccc(O)cc4)cc3c(=O)n2C)ccc1F,x,13*,x,x,5,10*,
COc1cc2ccc(=O)oc2cc1O,10,95*,6,i,77*,83*,
O=C(NN1C(=O)C2C3C=CC(C4CC34)C2C1=O)c1ccc(Cl)c(Cl)c1 (stereo not given),0,0,6,i,x,x,
O=C(O)c1ccccc1NS(=O)(=O)c1ccc2c3c(cccc13)C(=O)N2,6,0,4,i,x,x,
CN(C)c1ccc(/C=C/c2cccc[n+]2[O-])cc1,0,32*,0,i,216*,236*,
N#CC1=C(N)Oc2cc(N)ccc2C1c1ccccc1Cl (stereo not given),x,20*,x,x,4,5.8*,
CCCCN1CCN(C2=Nc3ccccc3Sc3ccccc32)CC1,x,0,x,x,x,x,
O=C(O)C(c1ccccc1)C(O)c1ccc2c(c1)OCO2 (stereo not given),x,-1,x,i,x,x,
O=c1c2ccccc2[nH]c(=S)n1CCCN1CCN(c2ccccc2)CC1,2,0,-3,i,x,x,
COc1ccc(CN2CN(S(=O)(=O)c3cccs3)c3nc4ccccc4nc32)cc1,7,0,-4,i,x,x,
Cn1c(C(=O)NC2CCCCC2)cc2c(=O)n3ccccc3nc21,-4,83*,-2,x,81*,75*,
CCc1cc(=O)oc2c(C)c(O)c(CN3CCCCC3)cc12,1,49*,-6,i,64*,79*,
O=C(Nc1ccc2c(c1)OCO2)OC1CCC12CCCCC2 (stereo not given),x,0,x,x,x,x,
SMILES,proCasp3 act,KLK7 zymogen act,proCasp7 act,Neddyl block,KLK7 act conf,EDANS interfere,others
Cc1csc2nc3cc(C(N)=O)ccc3c(=O)n12,1,22*,5,x,63*,77*,
O=C(CSc1nnc(-c2ccc(Cl)cc2)n1C1CCCCC1)NN=Cc1c(O)ccc2ccccc12,x,-3,x,x,x,x,
COC(=O)[C@H](CC(C)C)N1Cc2nnn(Cc3ccc(C)cc3)c2-c2cc(F)ccc2S1(=O)=O,x,1,x,x,x,x,
CCOC(=O)Nc1c2ccccc2nc2ccccc12,-8,14*,-3,x,38*,43*,
COC(=O)c1cc(NC(=O)NC2CCCCN(Cc3ccc(Cl)cc3)C2=O)cc(C(=O)OC)c1 (stereo not given),x,1,x,x,x,x,
C=CCNC(=S)NNC(=O)c1cccn(Cc2ccc(Cl)cc2Cl)c1=O,-13,22*,-8,i,30*,28*,
CN1c2ccccc2-c2nc3ccccc3n2C1c1ccncc1 (stereo not given),5,1,6,x,x,x,
CC(c1ccc(NC(=O)OC(C)(C)C)cc1)c1cn(C)c2ccccc12 (stereo not given),x,0,x,x,x,x,
CN(C)c1cccc2c(S(=O)(=O)NC(=O)[C@H]3O[C@@H](n4cnc5c(N)ncnc54)[C@H](O)[C@@H]3O)cccc12,x,25*,x,x,35*,23*,EDANS interf=8.8*
COc1ccc(-n2nc3ccc(N)cc3n2)cc1Cl,14,53*,10,x,75*,75*,
Cc1oc2c(c(C)cc3oc(=O)c(CC(=O)N[C@H](C(=O)O)C(C)C)c(C)c32)c1C,x,15*,x,x,6,13*,
O=C(OC12CCCN(C1)/C(=C/c1ccc(Cl)cc1)C2)c1ccc(F)cc1 (stereo not given),x,0,x,x,x,x,
CCOC(=O)c1cc2c(=O)n3ccccc3nc2n(CCCOC)c1=NC(=O)C(C)(C)C,-7,22*,-3,x,15*,15*,
CCOc1ccc(-c2cc(C(=O)NCCCN3CCCC3)c3ccccc3n2)cc1,-6,24*,7,x,-1,-5,
COc1ccccc1NC(=O)CSc1nc2n[nH]c(C)c2c(=N)n1-c1ccccc1Cl,8,-1,9,i,x,x,
COc1ccccc1N1C(=O)c2ccccc2NC1c1ccc(O)cc1 (stereo not given),6,23*,14,x,20*,26*,
CC1(c2ccncc2)Nc2ccccc2-c2nc3ccccc3n21 (stereo not given),1,57*,9,x,-3,-2,
COc1cccc(CN(C)CCCn2cnc3c(SC)ncnc32)c1,x,0,x,i,x,x,
N=c1oc2cc(O)ccc2cc1C(=O)Nc1nc2ccccc2s1,-41,55*,-28,x,67*,73*,
CC(=O)N1CCC2(CC1)CC(=O)c1cc(OCC(=O)N3CCCC3)ccc1O2,4,40*,4,x,53*,55*,
COc1ccc(OC)c(/C=N/NC(=O)c2cc[n+](CC(=O)c3ccccc3)cc2)c1,-15,31*,-23,i,63*,65*,
CCOC(=O)Nc1ccc(Oc2ccccc2)cc1,4,-1,1,i,x,x,
O=C(Oc1ccc2ccc(=O)oc2c1)C1CCCCC1,-52,107*,3,x,337*,301*,
Cc1cccc(/C=C2\Oc3cc(OS(C)(=O)=O)ccc3C2=O)c1,7,-1,0,i,x,x,
